These results are taken from ChEMBL document CHEMBL1144026, “Synthesis and anticonvulsant evaluation of N-substituted isoquinoline AMPA receptor antagonists” (2008).

One may read the ED50 as the dose at which the effect has come halfway, by size or by number of responders.

Test [1] is filed under the species Mus musculus. The test is described as follows: Anticonvulsant activity against audiogenic tonus seizures in DBA/2 mouse after 30 mins. The test is classed as functional. The note with it: DBA/2, 0.5 h. A digest of the protocol: (§1)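 DBA/2 mice aged 22 to 25 days, of either sex, in groups of 10. Dosed ip (0.1 mL/10 g) as a fresh solution in 50% DMSO/50% saline, or given vehicle. After 30 min, 60 s habituation under a dome, then 12–16 kHz, 109 dB sound for 60 s or until tonic extension. Seizure phase incidence and latency were scored. ED50 (≥32 animals, 95% confidence limits) by Litchfield–Wilcoxon.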

The species named for test [2] is Mus musculus. The test is described as follows: Anticonvulsant activity against audiogenic clonus seizures in DBA/2 mouse after 30 mins. Format: functional. The note with it: DBA/2, 0.5 h. A digest of the protocol:
as §1

A short description of test [3]: (§2) Reduction in AMPA-mediated current in CA1 pyramidal neurons of Wistar rat at 50 uM after 5 mins by patch clamp technique. Format: functional, Pyramidal neuron. Also on record: scale not given: the % may be the effect or the level left. A digest of the protocol:
(§3)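 Whole-cell patch clamp of single CA1 pyramidal neurons; pipette 1.5–3 MΩ, K-gluconate-based intracellular solution. (S)-AMPA 5 μM pulsed for 5 s by fast solution changer; test agent bath-perfused 5 min. Peak amplitude minus baseline and current duration from ≥3 consecutive responses per neuron, control vs drug; unpaired t test per neuron, Wilcoxon matched pairs across neurons.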
Background: In patch-clamp work, channel activity is measured electrically.

The test system of the next test is Pyramidal neuron. The description is as §2. Format: functional. The procedure, abridged:
as §3

Activity calls are given as the source filed them. The rule behind the calls is not given here.

As for `CCN(CC)C(=O)C(=O)N1CCc2cc(OC)c(OC)cc2C1c1ccc(Cl)cc1` (stereo unspecified), the median effective dose (ED50) in the test filed under Mus musculus [1] amounted to 67.7 µmol/kg; in the test filed under Mus musculus [2], 75.9 µmol/kg.

On to `COc1cc2c(cc1OC)C(c1ccccc1)N(C(=O)C(=O)N1CCCCC1)CC2` (stereo unspecified), for which the ED50 in the test filed under Mus musculus [1] came to 55.3 µmol/kg; in the test listed under Mus musculus [2], 98.1 µmol/kg.

As to `CCN(CC)C(=O)C(=O)N1CCc2cc(OC)c(OC)cc2C1c1ccccc1` (stereo unspecified), the ED50 was determined as 53.3 µmol/kg in the test filed under Mus musculus [1] and 65.1 µmol/kg in the test filed under Mus musculus [2].

In the case of `COc1cc2c(cc1OC)C(c1ccccc1)N(C(=O)C(=O)N1CCCC1)CC2` (stereo unspecified), the ED50 in the test listed under Mus musculus [1] was 54.6 µmol/kg; in the test listed under Mus musculus [2], greater than 100 µmol/kg.

On to `COc1cc2c(cc1OC)C(c1ccc(Cl)cc1)N(C(=O)C(=O)N1CCCCC1)CC2` (stereo unspecified), for which the results for the ED50 in the test listed under Mus musculus [1] and in the test listed under Mus musculus [2] were 65.3 µmol/kg and 88.4 µmol/kg, respectively.

As for `COc1cc2c(cc1OC)C(c1ccc(F)cc1)N(C(=O)C(=O)N1CCCCC1)CC2` (stereo unspecified), the values for the ED50 in the test listed under Mus musculus [1] and in the test listed under Mus musculus [2] were 38.7 µmol/kg and 44.6 µmol/kg, respectively. The compound further gave an Activity in test [3] of 60%.

Take `COc1cc2c(cc1OC)C(c1ccc(Cl)cc1)N(C(=O)C(=O)N1CCCC1)CC2` (stereo unspecified): the results for the ED50 in the test filed under Mus musculus [1] and in the test filed under Mus musculus [2] were 37.2 µmol/kg and 58.1 µmol/kg, respectively.

As for `CC1=NN=C(c2ccc(N)cc2)c2cc3c(cc2C1)OCO3`, the result in the test on Pyramidal neuron was Active.

For `COc1cc2c(cc1OC)C(c1ccc(F)cc1)N(C(=O)C(=O)N1CCOCC1)CC2` (stereo unspecified), the ED50 in the test listed under Mus musculus [1] is 90.2 µmol/kg; in the test listed under Mus musculus [2], greater than 100 µmol/kg.

In the case of `COc1cc2c(cc1OC)C(c1ccccc1)N(C(=O)C(=O)N1CCOCC1)CC2` (stereo unspecified), the ED50 in the test filed under Mus musculus [1] is 72.1 µmol/kg; in the test listed under Mus musculus [2], greater than 100 µmol/kg.

Consider `CCN(CC)C(=O)C(=O)N1CCc2cc(OC)c(OC)cc2C1c1ccc(Br)cc1` (stereo unspecified), for which the ED50 in the test listed under Mus musculus [1] and in the test listed under Mus musculus [2] was greater than 100 µmol/kg throughout.

As to `COc1cc2c(cc1OC)C(c1ccc(F)cc1)N(C(=O)C(=O)N1CCCC1)CC2` (stereo unspecified), the ED50 in the test listed under Mus musculus [1] is 73 µmol/kg; in the test listed under Mus musculus [2] it was greater than 100 µmol/kg.

Take `COc1cc2c(cc1OC)C(c1ccc(Cl)cc1)N(C(=O)C(=O)N1CCOCC1)CC2` (stereo unspecified): the values for the ED50 in the test filed under Mus musculus [1] and in the test listed under Mus musculus [2] were 46.9 µmol/kg and 91 µmol/kg, respectively.

As for `COc1cc2c(cc1OC)C(c1ccc(Br)cc1)N(C(=O)C(=O)N1CCCCC1)CC2` (stereo unspecified), the values for the ED50 in the test listed under Mus musculus [1] and in the test filed under Mus musculus [2] were 41.6 µmol/kg and 60.5 µmol/kg, respectively.

For `CCN(CC)C(=O)C(=O)N1CCc2cc(OC)c(OC)cc2C1c1ccc(F)cc1` (stereo unspecified), the ED50 in the test filed under Mus musculus [1] and in the test listed under Mus musculus [2] was greater than 100 µmol/kg throughout.

`COc1cc2c(cc1OC)C(c1ccc(Br)cc1)N(C(=O)C(=O)N1CCOCC1)CC2` (stereo unspecified): the ED50 in the test filed under Mus musculus [1] and in the test listed under Mus musculus [2] was greater than 100 µmol/kg in each case.

For the compound `COc1cc2c(cc1OC)C(c1ccc(Br)cc1)N(C(=O)C(=O)N1CCCC1)CC2` (stereo unspecified), the ED50 was determined as 45.4 µmol/kg in the test listed under Mus musculus [1] and 89.2 µmol/kg in the test filed under Mus musculus [2].

Consider `COc1cc2c(cc1OC)C(c1ccc(Br)cc1)N(C(=O)CN1CCCCC1)CC2` (stereo unspecified), for which the figures for the ED50 in the test filed under Mus musculus [1] and in the test filed under Mus musculus [2] were 8.17 µmol/kg and 12.7 µmol/kg, respectively.
